Compound activity deposited in PubChem BioAssay by several laboratories.
Myeloid diff MLP – promotes myeloid progenitor differentiation; calls only at 10 µM; ER-HoxA9 myeloid progenitors, lysozyme-GFP differentiation, flow cytometry; actives 1% (n = 360,000);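 active means normalized GFP-positive differentiation at or above the plate's own cutoff, the solvent-only control mean plus 3 SD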;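 further: cells exposed to compound for four days before flow analysis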
DSG3 Ab inh – inhibitors of pemphigus antibody binding to human desmoglein-3. P32926. DSG3-coupled beads, scFv-anti-DSG3-GFP binding, flow cytometry; active compounds read low. binding (percent of control), % at 10 µM. actives 0.48% (n = 310,000);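 active means binding more than 3 SD below its plate's average and above zero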;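 further: hits lower antibody fragment binding to DSG3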
Target sequence (P32926 whole entry, looked up, the tested form may be a part): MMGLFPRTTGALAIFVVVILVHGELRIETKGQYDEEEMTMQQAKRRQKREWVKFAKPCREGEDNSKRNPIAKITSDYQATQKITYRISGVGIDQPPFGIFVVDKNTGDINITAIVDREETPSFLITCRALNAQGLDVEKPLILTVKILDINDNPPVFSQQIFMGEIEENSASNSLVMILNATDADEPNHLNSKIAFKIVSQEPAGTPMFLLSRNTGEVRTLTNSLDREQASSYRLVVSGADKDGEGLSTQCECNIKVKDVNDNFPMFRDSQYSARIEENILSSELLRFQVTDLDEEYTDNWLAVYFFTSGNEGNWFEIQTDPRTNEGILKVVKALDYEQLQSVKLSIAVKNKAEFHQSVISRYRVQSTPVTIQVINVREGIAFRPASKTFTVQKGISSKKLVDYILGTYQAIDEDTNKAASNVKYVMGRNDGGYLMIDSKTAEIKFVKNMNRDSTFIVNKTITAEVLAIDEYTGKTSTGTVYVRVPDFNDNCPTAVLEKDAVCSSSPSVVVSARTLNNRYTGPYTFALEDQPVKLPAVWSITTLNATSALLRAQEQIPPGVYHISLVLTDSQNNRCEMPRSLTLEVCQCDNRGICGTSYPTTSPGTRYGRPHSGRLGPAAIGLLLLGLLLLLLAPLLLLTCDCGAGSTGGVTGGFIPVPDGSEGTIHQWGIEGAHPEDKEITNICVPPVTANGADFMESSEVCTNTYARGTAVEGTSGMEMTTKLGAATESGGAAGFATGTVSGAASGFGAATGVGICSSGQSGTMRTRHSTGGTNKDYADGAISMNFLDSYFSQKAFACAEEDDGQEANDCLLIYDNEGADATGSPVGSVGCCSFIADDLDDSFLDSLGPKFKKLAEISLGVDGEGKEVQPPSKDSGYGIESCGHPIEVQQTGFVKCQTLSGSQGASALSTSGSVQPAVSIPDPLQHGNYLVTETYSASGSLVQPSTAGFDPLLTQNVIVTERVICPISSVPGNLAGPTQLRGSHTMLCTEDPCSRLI
HNF4A DNA FP – change in binding of human HNF4 alpha to DNA | HNF4a-FITC DNA binding, fluorescence polarization, 1 h | activity change, % at 10 µM | actives 0.3% (n = 360,000) | AID 1224865; in the data active means activity change above about 30%, passing the limit was not always enough
H9c2 protect – protects H9c2 cardiomyocytes from peroxide injury; H2O2 injury protection, ATPLite, 2 h; protection from H2O2 cell death, % at 20 µM; actives 0.63% (n = 360,000);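 active means compounds giving at least 50% protection of heart cells from peroxide-induced death in the single-dose screen, raw or plate-pattern-corrected value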;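 further: 0% = DMSO wells with peroxide and 100% = DMSO wells without peroxide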
Granule exo inh – blocks lytic granule exocytosis. AID 651702. inhibition, % at 10 µM. actives 0.66% (n = 360,000). TALL-104 LAMP-1 surface exposure, flow cytometry; cells stimulated with thapsigargin and PMA;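 active means inhibition above about 55%, limit read from the data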
SENP1 FRET inh – SENP1 (human) catalytic domain inhibition; actives 0.21% (n = 360,000); recombinant SENP1 catalytic domain, CyPet-SUMO1-YPet FRET cleavage; Q9P0U3; inhibition, % at 10 µM;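 active means inhibition at least 30% at 10 µM, raw YFP signal under a set limit, fluorescence ratio 0.5 to 1.5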;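 further: 0% = enzyme with DMSO and 100% = no enzyme wells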
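Material: hSENP1 catalytic domain, recombinant; medium: Tris pH 8 with BME, BSA, NP40 and catalase; compound: single concentration of 10 µM compound, 0.5% DMSO final; technique: FRET read of cyan and yellow fluorescence; timing: 50 min enzyme reaction, room temperature, light-protected; reagent: SFCypet-SUMO1-SFYpet substrate at 25 nM; control set: no-enzyme low, enzyme-DMSO high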
* hit, by the source's call; i = inactive; ? = inconclusive; nt = no result given; + = active, no number. Only some compounds are listed: those with a hit (about 3% of all), similar ones and a draw of the others.

SMILES	Myeloid diff MLP	DSG3 Ab inh	HNF4A DNA FP	H9c2 protect	Granule exo inh	SENP1 FRET inh
CC(C)c1ccc(C2CC(=O)c3cnc(N4CCc5ccccc5C4)nc3C2)cc1 (centres undefined)	i	96	3	-10	1	-1
CCCCNC(=O)C(=O)NCC1CCCN1S(=O)(=O)c1cccs1 (centres undefined)	i	106	6	1	-3	-5
COC(=O)CSc1nnc(-c2ccc(NS(=O)(=O)c3ccccc3)cc2)o1	+	96	-2	-26	11	0
COc1ccc(-c2cc(NC=O)c3ncc(-c4cccc(C(F)(F)F)c4)n3c2)cc1OC	i	nt	9	17	4	-24
CCCCNC(=O)c1[nH]c(C)c(C(C)=O)c1C	i	100	34*	-2	-2	0
CCc1ccc(OC(C)C(=O)Nc2ccc(S(=O)(=O)Nc3nccs3)cc2)cc1 (centres undefined)	i	109	8	2	-3	0
CCC(C(=O)Nc1ncn[nH]1)(C(F)(F)F)C(F)(F)F	+	nt	-5	-3	2	1
CCCS(=O)(=O)NC(=O)C1(C)CCN(C(=O)CSc2ccccc2)C1 (centres undefined)	i	nt	1	6	-5	2
O=C1CS/C(=C/C(=O)c2ccccc2)N1	i	87	6	0	-3	3
Cn1c(SCc2ccc(F)cc2)nnc1-c1cnccn1	i	76*	2	7	1	3
COc1ccc(C(=O)CSc2nnc3n2CCCN3C(=O)Nc2ccccc2)cc1	i	109	-2	8	-1	2
O=C(c1ccc2nc(Cc3cccc(Cl)c3)oc2c1)N1CCC(O)CC1	i	105	-1	-4	4	1
COc1cccc(/C=N/Nc2ccccc2C(=O)O)c1O	i	119	-1	-1	-2	0
O=C(COC(=O)c1ccccc1C(=O)OCC(=O)NCCc1c[nH]c2ccccc12)NCCc1c[nH]c2ccccc12	i	103	1	62*	27	3
O=C(Oc1cccc2ccccc12)c1ccco1	i	nt	7	-1	-2	7
Cc1ccc(C2C(C(=O)c3cc4ccccc4o3)=C(O)C(=O)N2CCN(C)C)o1 (centres undefined)	i	98	-1	-2	-1	-12
O=C(Nc1nccs1)c1ccc(Cl)cc1[N+](=O)[O-]	i	123	-1	7	2	-2
CCS(=O)(=O)c1nc(S(=O)(=O)c2ccc(C)cc2)c(N2CC(C)OC(C)C2)s1 (centres undefined)	+	nt	1	0	23	2
O=C(O)C1=C[C@H](c2coc3ccccc3c2=O)C[C@H](OCCCCO)O1	i	109	-3	16	69*	-3
CCO/C(C)=N/n1c2nc3ccccc3nc2c2c(=O)n(Cc3ccccc3Cl)c(C)nc21	+	nt	11	12	-1	-12
O=C(CN1CCN(Cc2ccccc2)CC1)Nc1ccc([N+](=O)[O-])cc1C(=O)Nc1ccccc1F	i	95	-4	51*	36	1
O=C(Nc1ccccc1C(=O)Nc1ccncc1)c1ccccc1	i	99	3	5	15	2
COc1ccc(N=C2S/C(=C\c3ccc(N4CCOCC4)o3)C(=O)N2CCc2c[nH]c3ccccc23)cc1	?	143	132	-16	82*	-20
O=c1c2ccc([N+](=O)[O-])cc2ncn1CCOc1ccccc1	+	118	4	46	3	-69
C[C@H]1C[C@H]2[C@@H]3CCC4=CC(=O)C=C[C@]4(C)[C@@]3(F)[C@@H](O)C[C@]2(C)[C@@]1(O)C(=O)CO	?	95	nt	-5	0	-1
SMILES	Myeloid diff MLP	DSG3 Ab inh	HNF4A DNA FP	H9c2 protect	Granule exo inh	SENP1 FRET inh
CC[n+]1c(/C=C/c2cc([N+](=O)[O-])ccc2O)ccc2ccccc21	i	101	-2	-4	2	3
Cc1c(-c2ccccc2)oc2c(C(=O)OCC(=O)Nc3ccc(C(N)=O)cc3)cccc2c1=O	i	86	5	74*	1	-2
Cn1cc(CNC(=O)CC2C(=O)NCCN2CC(C)(C)C)cn1 (centres undefined)	i	107	-2	3	-3	-5
O=C(CNC(=O)c1ccccc1)OC(C(=O)O)c1ccc(F)cc1 (centres undefined)	i	108	0	-4	-5	2
N#C/C(=C(/O)COC(=O)CSc1ccc(Cl)cc1)c1nc2ccccc2[nH]1	+	104	0	-17	0	-60
Cc1c2ccccc2cc[n+]1CCCS(=O)(=O)[O-]	i	103	-5	4	1	-2
O=C(c1ccc(-c2ccccc2)cc1)N1CCN(c2nc3ccccc3o2)CC1	i	69*	-3	-20	0	2
CCNC(=S)N1CCN(c2nc(-c3ccc(F)cc3)cs2)CC1	i	125	-1	-15	0	3
Nc1ncnc2c1ncn2[C@@H]1O[C@H](C(=O)N[C@H]2c3ccccc3C[C@H]2OC=O)[C@@H](O)[C@H]1O	i	nt	3	1	0	0
CN(C(=O)CSc1nnc(C2CC2)n1-c1ccccc1)C1CCS(=O)(=O)C1 (centres undefined)	i	102	2	8	7	0
CCOC(=O)c1c(-c2ccccc2)csc1NC(=O)/C(C#N)=C/c1ccc(O)c(OC)c1	+	nt	141	15	-3	-24
Nc1ccc(S(=O)(=O)c2cc(O)c3ccccc3c2O)cc1	i	100	2	-19	88*	1
COC(=O)c1sccc1NC(=S)Nc1cccc(F)c1	i	113	2	1	-6	6
O=C(Nc1ccc(Cl)cc1)N1CCN(c2ccc3nnc(-c4ccc(F)cc4)n3n2)CC1	i	105	-5	53*	4	1
NCCCCCc1cn(CC(=O)NCCCCCCCCCCC(=O)N2CCNCC2)nn1	i	107	4	-5	-1	1
O=[N+]([O-])c1ccc(Cl)c(/C=N/n2c(-c3ccncc3)n[nH]c2=S)c1	+	nt	1	8	-2	0
NC(=O)c1ccc(NC(=O)Cc2ccc(S(=O)(=O)N3CCCCC3)cc2)cc1	i	95	-2	-7	1	-5
CN(C(=O)c1ccccc1C(=O)OCC(=O)c1ccc(F)c(F)c1)C1CCCCC1	i	101	6	3	3	1
COc1ccc(-n2c(C)cc(/C=C3/SC(=S)N(C)C3=O)c2C)cc1	+	105	52*	-8	-5	-27
Cc1cc(C)c(C#N)c(SCc2ccc(F)cc2)n1	i	87	3	-6	-2	0
CC(=O)NC1=NN(C(C)=O)C(c2ccccn2)S1 (centres undefined)	i	93	2	-7	2	0
CC(/C=C/c1ccc(O)cc1)=N/O	+	106	2	3	-3	1
